# MrgX1 antag – human MrgX1 receptor antagonism, primary screen | B-score at 10 µM | MRGX1-HEK293 calcium flux, Fluo-4, BAM8-22 antagonism; active compounds read low | Q96LB2 | actives 1.3% (n = 310,000) | AID 588676;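 active = calcium-response B-score plate-corrected more than 3 library SD below zero, starting fluorescence within 5 deviations, no agonist response on first addition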;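 note: peak minus trough fluorescence over baseline after final BAM8-22 challenge near maximal dose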
# Target sequence (Q96LB2 whole entry, looked up): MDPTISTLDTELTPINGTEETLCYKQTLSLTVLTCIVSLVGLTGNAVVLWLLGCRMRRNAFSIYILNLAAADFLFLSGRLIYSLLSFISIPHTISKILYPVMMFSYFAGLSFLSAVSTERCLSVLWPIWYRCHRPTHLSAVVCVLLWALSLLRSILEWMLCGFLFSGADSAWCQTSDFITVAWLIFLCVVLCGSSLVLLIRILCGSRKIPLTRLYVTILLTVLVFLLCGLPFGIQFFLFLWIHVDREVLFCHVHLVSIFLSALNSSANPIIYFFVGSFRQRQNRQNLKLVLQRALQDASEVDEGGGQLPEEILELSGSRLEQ
# MrgX1 PAM – allosterically activates human MrgX1 receptor signaling | Q96LB2 | MrgX1-HEK293, Fluo-4 calcium flux, FDSS; active compounds read high | actives 0.63% (n = 310,000) | B-score at 10 µM;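 active = plate-corrected calcium response at least 3 library SD above typical, normal starting fluorescence, not activating the receptor alone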;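 note: compound read alongside a low EC10 to EC30 dose of BAM8-22 agonist; peak minus trough fluorescence over baseline measured at the second addition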
# RGS4 pot – RGS4 potentiation or activation. HEK293 M3R/inducible RGS4, carbachol calcium flux Fluo4; active compounds read low. B-score at 10 µM. actives 0.92% (n = 310,000). AID 463111;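 active = B-score of the integrated calcium signal more than 4 SD below the library mean, with starting fluorescence not abnormally high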;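 note: negative B-score means reduced calcium response which marks RGS4 activation or potentiation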
#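 System: HEK293 FlpIn-TREx cells, stable M3R, doxycycline-inducible RGS4. Timing: overnight RGS4 induction, 30 min dye load 37 °C, 20 min compound RT. Also added: carbachol, ECmax concentration. Measured by: Fluo4 fluorescence kinetic imaging of calcium. Evaluation: integrated calcium ratio converted to B score.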
# RGS4 inh – human RGS4 inhibition; P49798; B-score at 10 µM; AID 463165; actives 0.45% (n = 310,000); HEK293 M3R/RGS4 inducible, Fluo-4 calcium flux; active compounds read high; triggered by carbachol at its EC20;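 active = B-score, a plate-corrected calcium signal, over three deviations above library mean, with baseline fluorescence within five deviations of library mean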;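 note: RGS4 expression induced by doxycycline in cells with stable M3 receptor; B-score is computed from the integrated fluorescence ratio over baseline after carbachol; higher B-score means a larger calcium signal and so more RGS4 inhibition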
# Target sequence (P49798 whole entry, looked up): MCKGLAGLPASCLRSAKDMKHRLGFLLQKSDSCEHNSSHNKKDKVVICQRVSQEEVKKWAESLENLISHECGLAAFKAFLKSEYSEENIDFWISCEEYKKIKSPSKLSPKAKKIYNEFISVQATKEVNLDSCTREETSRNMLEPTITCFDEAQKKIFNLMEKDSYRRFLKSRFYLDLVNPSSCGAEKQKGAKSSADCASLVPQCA
# MrgX1 agonist – human MrgX1 receptor agonism, primary screen; Q96LB2; MrgX1-HEK293 cells, Fluo-4 calcium fluorescence, agonist mode; active compounds read high; B-score at 10 µM; actives 0.44% (n = 310,000); AID 588627;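 active = calcium response B-score plate-corrected fluorescence ratio at least 3 library SD, with starting fluorescence B-score inside 5 SD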
#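 Assay system: MrgX1-expressing HEK293 cells / Amount: fifteen thousand cells per well / Doses: test compound in the initial addition of three / Timing: cells plated overnight, dye loaded 0.5 h 37 °C, 0.5 h room temperature / Technique: kinetic calcium dye fluorescence, Fluo-4 NW / Control set: positive and negative controls per plate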
# RGS4 block valid – validation of RGS4 inhibitors. AID 492999. calcium response, % at 10 µM. actives 65% (n = 1,700). shares compounds with RGS4 inh. HEK293 M3R/RGS4, carbachol calcium Fluo-4 fluorescence; carbachol added at its EC20; 0 = buffer wells, 100 = carbachol control;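 active = duplicate-averaged calcium response above the buffer-only control mean plus 5 SD of those controls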;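 note: integrated fluorescence ratio F max minus min over baseline F0; higher response in RGS4-induced cells means RGS4 inhibition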
# M3R Ca ctr – checks RGS4 inhibitor effects in non-induced HEK293 M3R cells. shares compounds with RGS4 inh. carbachol calcium Fluo-4; submaximal (EC20) carbachol stimulus; buffer wells 0%, carbachol control wells 100%. activity (percent), % at 10 µM. actives 20% (n = 1,900); call rule not given here;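 note: RGS4 induction absent so cells express M3R without RGS4; higher means more calcium signal and flags a non-specific hit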
# M3R basal Ca ctr – signal in non-induced cells without carbachol, RGS4 inhibitor counter-screen. calcium response (agonist-mode artifact), % at 10 µM. shares compounds with RGS4 inh. HEK293 M3R/RGS4 non-induced, Fluo-4 calcium, no carbachol; normalised: buffer wells 0%, carbachol wells 100%. actives 22% (n = 1,900);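 active = duplicate-averaged calcium rise in uninduced cells above buffer wells' mean plus 5 SD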
# * = called active by the depositor; i = inactive; / = no result shown. Compounds with a hit are over-represented: about 3.5% of the library has one in this group of screens.
SMILES,MrgX1 antag,MrgX1 PAM,RGS4 pot,RGS4 inh,MrgX1 agonist,RGS4 block valid,M3R Ca ctr,M3R basal Ca ctr
Cc1ccc(OCC(=O)N/N=C/c2cn(C)c3ccccc23)cc1,i,i,i,i,i,/,i,i
CC[n+]1c(C)sc2cc(C)ccc21,i,i,i,i,i,/,/,/
N#CC1=C(N)Oc2c(O)cc3ccccc3c2C1c1ccsc1 (stereo unspecified),i,i,i,14*,i,40%*,33%*,i
Cc1cccc(N2C(=O)N3[C@@H]4c5ccccc5OC[C@@H]4[C@@H](c4ccccc4)[C@@]3(C)C2=O)c1,i,i,i,i,i,/,i,i
COc1ccccc1N1CCN(C(=O)C2CCC(CNS(=O)(=O)c3ccc(NC(C)=O)cc3)CC2)CC1 (stereo unspecified),i,i,i,i,i,/,/,/
COCCCN1C(=O)c2ccc(C(=O)NCCc3ccccc3)cc2C1=O,i,i,i,i,i,/,/,/
COc1ccc(-c2csc(NC(=O)c3ccccc3C(=O)O)n2)cc1,i,i,i,i,i,/,/,/
Cc1cnc(C(=O)OCC(=O)c2ccc(F)cc2)cn1,i,i,i,i,i,/,/,/
C=CCNC(=S)NNC(=O)c1ccc(OCCC)cc1,i,i,i,i,i,/,/,/
CCN(CC)S(=O)(=O)c1ccc(N(C)C)c(NC(=O)CSCc2c(C)noc2C)c1,i,i,i,i,i,/,/,/
Cc1ccc(N=Cc2ccc(O)cc2O)cc1F,i,i,i,10*,i,14%*,i,13%*
O=C(Nc1cccc(Cl)c1)Nc1cccc(Cl)c1,i,i,i,i,i,/,/,/
COc1cccc(/C=C2\C(=O)C(=O)c3ccccc32)c1,i,i,i,11*,30*,14%*,i,10%*
C=CCNC(=O)c1ccncc1,i,i,i,i,i,/,/,/
CNc1nnc(-c2ccncc2)s1,i,i,i,i,i,/,/,/
CN1CCN(C(=S)NC(=O)c2ccc(Br)cc2)CC1,i,i,i,i,i,/,/,/
O=C(CSc1ccc(Cl)cc1)N/N=C/c1ccc([N+](=O)[O-])o1,i,i,i,i,i,/,/,/
COc1ccc(NC(=O)CN(C)C(=O)c2cccc3ccccc23)cc1,i,i,i,i,i,/,/,/
COc1ccc2c(c1)sc(N)[n+]2Cc1cc(C)cc2cccnc12,i,i,i,i,i,/,/,/
O=C(Cn1ccc(C(F)(F)F)n1)N=Nc1c(O)[nH]c2ccc(Br)cc12,i,i,i,4.7*,i,32%*,i,i
CC(C)=CCC12Oc3cc(O)ccc3C1(O)Oc1cc(O)c([C@H]3C=C(C)CC(c4ccc(O)cc4O)[C@H]3C(=O)c3ccc(O)cc3O)c(O)c1C2=O (stereo partly specified),i,i,i,15*,i,24%*,i,i
COc1ccc(Cl)cc1NC(=O)c1cc(-c2ccccc2O)n[nH]1,i,i,i,5.5*,i,5.0%*,i,i
CC(NS(=O)(=O)c1ccc([N+](=O)[O-])cc1)C(=O)NN (stereo unspecified),i,i,i,i,i,/,/,/
CCOCCCNC(=S)N(CCO)Cc1cc2cc3c(cc2[nH]c1=O)OCCO3,i,i,i,i,i,i,i,i
O=C(CSc1nc2ccccc2c(=O)n1CCCN1CCOCC1)NC12CC3CC(CC(C3)C1)C2,i,i,i,i,i,/,/,/
SMILES,MrgX1 antag,MrgX1 PAM,RGS4 pot,RGS4 inh,MrgX1 agonist,RGS4 block valid,M3R Ca ctr,M3R basal Ca ctr
Cc1nc(-c2ccc(NC(=O)C3CC3)cc2)cs1,i,i,i,i,i,/,/,/
CCOC(=O)C1CCCN(C(=O)COc2ccc(S(=O)(=O)N(CC)c3ccccc3)cc2)C1 (stereo unspecified),i,i,i,i,i,/,/,/
CCOc1cc(/C=N/NC(=O)c2cc(-c3cccc(OC)c3)nc3ccccc23)ccc1O,i,i,i,i,i,/,/,/
N#CCCn1cc(/C=N/NC(N)=S)c(-c2ccc(-c3ccccc3)cc2)n1,i,i,i,i,i,/,/,/
N#CC1=C(N)SC(N)=C(C#N)C1c1ccc(C(F)(F)F)cc1,i,i,i,i,i,/,/,/
O=C(CSc1nc2ccccc2[nH]1)N=Nc1c(O)[nH]c2ccccc12,i,i,i,5*,i,i,i,i
CCc1nc2ccccc2c(C(=O)O)c1C,i,i,i,i,i,/,/,/
CCOc1cc(/C=C2/C(=N)N3OC(C)=CC3=NC2=O)ccc1OC(=O)c1ccco1,i,i,i,i,i,/,/,/
CCOC(=O)c1c(NC(C)=O)sc2c(OC)c(Br)ccc12,i,i,i,i,i,/,/,/
COc1cccc(CN(C)C(=O)Cc2ccc(OC)c(S(=O)(=O)N3CCOCC3)c2)c1,i,i,i,i,i,/,/,/
CCOC(=O)N1CCc2c(sc3c2c(=O)n(Cc2ccccc2)c(=O)n3Cc2ccc(C)cc2)C1,i,i,i,8.7*,i,38%*,30%*,i
CCOc1ccccc1CNS(=O)(=O)c1cc(-c2cc(C)no2)ccc1OC,i,i,i,i,i,/,/,/
O=C1/C(=C\c2cccc(O)c2O)SC(=S)N1Cc1ccccc1,i,i,i,8.4*,i,18%*,i,i
Cc1cccc(N=C2NC(=O)/C(=C/c3cccnc3)S2)c1C,i,i,i,i,i,/,/,/

# Screening results: PubChem BioAssay, Johns Hopkins Ion Channel Center
